Assay results published in ChEMBL document CHEMBL2034940, “Synthesis of N6-alkyl(aryl)-2-alkyl(aryl)thioadenosines as antiplatelet agents” (Eur J Med Chem, 2012).

What was measured:
Platelet [1] = experiment: Inhibition of ADP-induced platelet aggregation in human platelet rich plasma incubated 1 min prior ADP induction measured after 3 mins by Born's method using aggregometer; assay type: functional, cell-free; conditions: for IC50: Homo sapiens, Platelet, Plasma
Procedure, shortened: (§1)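 Citrated (3.8% sodium citrate, 1:9) venous blood from healthy donors free of aspirin/NSAIDs for at least 14 days. PRP prepared by centrifugation, with PPP as the baseline blank. Compound in DMSO (below 0.5% final) added to 500 µL PRP 1 min before 10 µM ADP (final), at 37 °C. Aggregation is the maximum tracing height over at least 3 min, expressed as % inhibition versus vehicle. IC50 comes from non-linear regression, mean ± S.E.M., n = 3.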

Platelet [2] = experiment: Inhibition of arachidonic acid-induced platelet aggregation in human platelet rich plasma incubated 1 min prior arachidonic acid induction measured after 3 mins by Born's method using aggregometer; assay type: functional, cell-free; conditions: for IC50: Homo sapiens, Platelet, Plasma
Procedure, shortened: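 Citrated PRP from healthy volunteers free of aspirin/NSAIDs for at least 14 days, with PPP as the baseline blank. Compound in DMSO (below 0.5% final) preincubated 1 min in 500 µL PRP at 37 °C, then 0.5 mM arachidonic acid (final) added. Maximum aggregation height over at least 3 min gives % inhibition versus vehicle. IC50 by non-linear regression, mean ± S.E.M. of 3 experiments.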

Platelet [3] = experiment: Inhibition of ADP-induced platelet aggregation in human platelet rich plasma assessed as platelet aggregation at 300 uM incubated 1 min prior ADP induction measured after 3 mins by Born's method using aggregometry relative to control; assay type: functional; set-up: scale not given: the % may be the effect or the level left
Procedure, shortened: (§2)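 Human citrated PRP from drug-free healthy donors, with PPP as the blank, in an aggregometer at 37 °C. Compound added at 300 µM final in DMSO (below 0.5%) for 1 min, then 10 µM ADP final. Maximum aggregation tracing height read over at least 3 min and compared with the DMSO vehicle control.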

Platelet [4] = experiment: Inhibition of ADP-induced platelet aggregation in human platelet rich plasma at 300 uM incubated 1 min prior ADP induction measured after 3 mins by Born's method using aggregometer relative to control; assay type: functional; procedure, shortened: as §2
Platelet [5] = experiment: Inhibition of ADP-induced platelet aggregation in human platelet rich plasma; assay type: functional, cell-free; procedure, shortened: as §1

SMILES	inhibition (INH) (Platelet [1]) [%]	Activity (Platelet [3]) [%]	inhibition at 300 µM (Platelet [4]) [%]	other results
CCSc1nc(NCCc2cccc(OC)c2)c2ncn([C@@H]3O[C@H](CO)[C@@H](O)[C@H]3O)c2n1	>50	–	–	IC50 (Platelet [1]): 38 µM; inhibition (INH) (Platelet [2]): < 50%
CCCSc1nc(NCCc2cccc(OC)c2)c2ncn([C@@H]3O[C@H](CO)[C@@H](O)[C@H]3O)c2n1	>50	–	–	IC50 (Platelet [1]): 69 µM
CSc1nc(NCc2ccccc2)c2ncn([C@@H]3O[C@H](CO)[C@@H](O)[C@H]3O)c2n1	–	52	< 50	–
CCCSc1nc(NCc2ccc(OC)cc2)c2ncn([C@@H]3O[C@H](CO)[C@@H](O)[C@H]3O)c2n1	>50	–	–	–
CCCCSc1nc(NCCc2ccccc2)c2ncn([C@@H]3O[C@H](CO)[C@@H](O)[C@H]3O)c2n1	>50	–	–	IC50 (Platelet [1]): 59 µM; inhibition (INH) (Platelet [2]): < 50%
COc1cccc(CCNc2nc(SC)nc3c2ncn3[C@@H]2O[C@H](CO)[C@@H](O)[C@H]2O)c1	–	71	< 50	–
CSc1nc(NCc2ccc(C)cc2)c2ncn([C@@H]3O[C@H](CO)[C@@H](O)[C@H]3O)c2n1	–	77	< 50	–
CCSc1nc(NC2CCCCC2)c2ncn([C@@H]3O[C@H](CO)[C@@H](O)[C@H]3O)c2n1	>50	–	–	–
CSc1nc(NCCc2ccccc2)c2ncn([C@@H]3O[C@H](CO)[C@@H](O)[C@H]3O)c2n1	>50	–	–	IC50 (Platelet [1]): 36 µM; inhibition (INH) (Platelet [2]): >50%; IC50 (Platelet [2]): 3 µM
CCCCCCNc1nc(SCCC)nc2c1ncn2[C@@H]1O[C@H](CO)[C@@H](O)[C@H]1O	>50	–	–	–
COc1ccc(CCNc2nc(SC)nc3c2ncn3[C@@H]2O[C@H](CO)[C@@H](O)[C@H]2O)cc1	>50	–	–	–
CSCCNc1nc(SCCC(F)(F)F)nc2c1ncn2[C@@H]1O[C@H](COP(=O)(O)OP(=O)(O)C(Cl)(Cl)P(=O)(O)O)[C@@H](O)[C@H]1O [CANGRELOR TETRASODIUM]	–	–	–	IC50 (Platelet [5]): 0.0004 µM
CCSc1nc(NCCc2ccc(OC)cc2)c2ncn([C@@H]3O[C@H](CO)[C@@H](O)[C@H]3O)c2n1	>50	–	–	IC50 (Platelet [1]): 89 µM
CCSc1nc(NCc2ccc(C)cc2)c2ncn([C@@H]3O[C@H](CO)[C@@H](O)[C@H]3O)c2n1	–	88	< 50	–
COc1ccc(CNc2nc(SC)nc3c2ncn3[C@@H]2O[C@H](CO)[C@@H](O)[C@H]2O)cc1	–	69	< 50	–
CCCCSc1nc(NCCc2ccc(OC)cc2)c2ncn([C@@H]3O[C@H](CO)[C@@H](O)[C@H]3O)c2n1	>50	–	–	IC50 (Platelet [1]): 93 µM
CCSc1nc(NC(C)c2ccccc2)c2ncn([C@@H]3O[C@H](CO)[C@@H](O)[C@H]3O)c2n1 (some centres not stated)	>50	–	–	–

SMILES	inhibition (INH) (Platelet [1]) [%]	Activity (Platelet [3]) [%]	inhibition at 300 µM (Platelet [4]) [%]	other results
CCCSc1nc(NC2CCCCC2)c2ncn([C@@H]3O[C@H](CO)[C@@H](O)[C@H]3O)c2n1	>50	–	–	–
CC(C)Sc1nc(NC2CCCCC2)c2ncn([C@@H]3O[C@H](CO)[C@@H](O)[C@H]3O)c2n1	>50	–	–	–
CCSc1nc(NCc2ccc(OC)cc2)c2ncn([C@@H]3O[C@H](CO)[C@@H](O)[C@H]3O)c2n1	–	74	< 50	–
CCCCSc1nc(NC2CCCCC2)c2ncn([C@@H]3O[C@H](CO)[C@@H](O)[C@H]3O)c2n1	>50	–	–	IC50 (Platelet [1]): 83 µM
CCCSc1nc(NCCc2ccccc2)c2ncn([C@@H]3O[C@H](CO)[C@@H](O)[C@H]3O)c2n1	>50	–	–	IC50 (Platelet [1]): 52 µM; inhibition (INH) (Platelet [2]): >50%; IC50 (Platelet [2]): 44 µM
CCSc1nc(NCCc2ccccc2)c2ncn([C@@H]3O[C@H](CO)[C@@H](O)[C@H]3O)c2n1	>50	–	–	IC50 (Platelet [1]): 29 µM; inhibition (INH) (Platelet [2]): >50%; IC50 (Platelet [2]): 30 µM
CCSc1nc(NCc2ccccc2)c2ncn([C@@H]3O[C@H](CO)[C@@H](O)[C@H]3O)c2n1	>50	–	–	–
CCCCSc1nc(NCc2ccccc2)c2ncn([C@@H]3O[C@H](CO)[C@@H](O)[C@H]3O)c2n1	>50	–	–	–
CCCCN(CCCC)c1nc(SCC)nc2c1ncn2[C@@H]1O[C@H](CO)[C@@H](O)[C@H]1O	–	77	< 50	–
CCCCCCNc1nc(SCCCC)nc2c1ncn2[C@@H]1O[C@H](CO)[C@@H](O)[C@H]1O	–	66	< 50	–
CCCSc1nc(NCCc2ccc(OC)cc2)c2ncn([C@@H]3O[C@H](CO)[C@@H](O)[C@H]3O)c2n1	>50	–	–	–
CCCSc1nc(NCc2ccccc2)c2ncn([C@@H]3O[C@H](CO)[C@@H](O)[C@H]3O)c2n1	>50	–	–	–
CCCCCCNc1nc(SCC)nc2c1ncn2[C@@H]1O[C@H](CO)[C@@H](O)[C@H]1O	–	57	< 50	–
CCCCSc1nc(NCCc2cccc(OC)c2)c2ncn([C@@H]3O[C@H](CO)[C@@H](O)[C@H]3O)c2n1	–	85	< 50	–
OC[C@H]1O[C@@H](n2cnc3c(NCCc4ccccc4)nc(Sc4ccccc4)nc32)[C@H](O)[C@@H]1O	–	57	< 50	–
OC[C@H]1O[C@@H](n2cnc3c(NCCc4ccccc4)nc(SCc4ccccc4)nc32)[C@H](O)[C@@H]1O	–	57	< 50	–
